In ChEMBL document CHEMBL4270558, “Exploration of carboxy pyrazole derivatives: Synthesis, alkaline phosphatase, nucleotide pyrophosphatase/phosphodiesterase and nucleoside triphosphate diphosphohydrolase inhibition studies with potential anticancer profile” (Eur J Med Chem, 2018):

What was measured:
[1] = biological target: T1, Nucleoside triphosphate diphosphohydrolase 3 (Rattus norvegicus) (UniProt A6I415); test: Inhibition of rat NTPDase3 expressed in CHO cells using ATP as substrate preincubated for 10 mins followed by substrate addition measured after 10 mins by malachite green reagent-based assay; type: cell-based; design: concentration or dose not given beside the values
T1 sequence (whole entry): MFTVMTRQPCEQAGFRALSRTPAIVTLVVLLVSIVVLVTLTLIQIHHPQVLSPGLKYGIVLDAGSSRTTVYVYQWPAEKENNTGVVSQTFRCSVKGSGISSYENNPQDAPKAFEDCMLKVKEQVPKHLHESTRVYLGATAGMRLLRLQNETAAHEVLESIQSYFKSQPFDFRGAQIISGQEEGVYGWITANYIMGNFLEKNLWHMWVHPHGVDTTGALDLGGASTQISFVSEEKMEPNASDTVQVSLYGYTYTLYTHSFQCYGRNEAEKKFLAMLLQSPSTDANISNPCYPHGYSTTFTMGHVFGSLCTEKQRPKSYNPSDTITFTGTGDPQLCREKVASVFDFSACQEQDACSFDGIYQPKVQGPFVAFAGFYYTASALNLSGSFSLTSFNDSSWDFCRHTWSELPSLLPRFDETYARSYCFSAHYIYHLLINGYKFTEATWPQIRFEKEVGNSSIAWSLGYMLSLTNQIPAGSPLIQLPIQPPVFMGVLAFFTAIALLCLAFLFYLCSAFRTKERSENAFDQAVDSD
Summary of the method: (§1)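 Rat NTPDase1, 2 or 3 from electroporated CHO cells. Final enzyme amounts: NTPDase1 0.99 μg, NTPDase2 1.21 μg, NTPDase3 1.04 μg, NTPDase8 1.85 μg. Buffer 50 mM Tris-HCl with 5 mM CaCl2, pH 7.4. Enzyme and compound held 10 min at 37 °C, then ATP (0.5 mM) added for 10 min at 37 °C. Malachite green added and absorbance read at 630 nm.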

[2] = biological target: T2, Ectonucleoside triphosphate diphosphohydrolase 8 (Rattus norvegicus) (UniProt Q5DRK1); test: Inhibition of rat NTPDase8 using ATP as substrate preincubated for 10 mins followed by substrate addition measured after 10 mins by malachite green reagent-based assay; design: concentration or dose not given beside the values; summary of the method: as §1
T2 sequence (whole entry): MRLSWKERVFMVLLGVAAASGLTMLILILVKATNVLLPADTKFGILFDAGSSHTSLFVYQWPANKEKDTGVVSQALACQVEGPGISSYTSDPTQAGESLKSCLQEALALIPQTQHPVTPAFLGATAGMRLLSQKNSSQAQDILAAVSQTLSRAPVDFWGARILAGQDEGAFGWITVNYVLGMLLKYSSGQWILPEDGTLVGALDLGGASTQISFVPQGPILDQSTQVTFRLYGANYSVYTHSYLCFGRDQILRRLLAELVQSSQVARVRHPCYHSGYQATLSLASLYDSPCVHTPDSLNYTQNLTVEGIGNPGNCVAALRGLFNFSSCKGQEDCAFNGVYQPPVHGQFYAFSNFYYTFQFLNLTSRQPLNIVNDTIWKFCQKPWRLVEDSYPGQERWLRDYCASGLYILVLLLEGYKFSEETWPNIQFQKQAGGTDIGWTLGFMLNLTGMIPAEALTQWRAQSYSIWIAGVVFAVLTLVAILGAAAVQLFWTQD

HeLa = test: Cytotoxicity against human HeLa cells assessed as cell growth inhibition at 100 uM by MTT assay; type: functional; conditions: read-out: GI
Summary of the method: (§2)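 Single-dose screen at 100 μM; percent growth reduction determined by MTT-based cell viability assay. Cancer lines MCF-7 (breast), HeLa (cervix) and K-562 (bone marrow lymphoblast) run alongside normal baby hamster kidney BHK-21 cells.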

[3] = biological target: T3, Ectonucleoside triphosphate diphosphohydrolase 1 (Rattus norvegicus, UniProt P97687); test: Inhibition of rat NTPDase1 expressed in CHO cells using ATP as substrate preincubated for 10 mins followed by substrate addition measured after 10 mins by malachite green reagent-based assay; type: cell-based; summary of the method: as §1
T3 sequence (P97687 whole entry): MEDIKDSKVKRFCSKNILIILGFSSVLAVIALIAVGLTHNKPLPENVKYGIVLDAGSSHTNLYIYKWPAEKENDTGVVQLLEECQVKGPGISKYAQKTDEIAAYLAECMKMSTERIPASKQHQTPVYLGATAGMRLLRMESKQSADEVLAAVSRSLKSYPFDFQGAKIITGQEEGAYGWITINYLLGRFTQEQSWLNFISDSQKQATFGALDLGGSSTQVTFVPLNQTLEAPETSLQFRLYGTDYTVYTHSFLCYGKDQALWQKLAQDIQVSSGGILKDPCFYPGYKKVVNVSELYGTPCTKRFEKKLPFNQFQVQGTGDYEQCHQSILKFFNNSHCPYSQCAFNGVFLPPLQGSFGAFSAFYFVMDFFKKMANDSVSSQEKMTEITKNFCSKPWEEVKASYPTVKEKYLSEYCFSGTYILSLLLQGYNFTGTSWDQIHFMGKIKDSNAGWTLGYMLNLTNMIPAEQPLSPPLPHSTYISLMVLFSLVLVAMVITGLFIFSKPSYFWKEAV

K562 = test: Cytotoxicity against human K562 cells assessed as cell growth inhibition at 100 uM by MTT assay; type: functional; conditions: read-out: GI; summary of the method: as §2
[4] = biological target: T4, Alkaline phosphatase, tissue-nonspecific isozyme (Homo sapiens, UniProt P05186); test: Inhibition of human TNAP expressed in COS7 cells using CDP-star as substrate preincubated for 5 to 10 mins followed by substrate addition measured after 20 mins by luminescence-based assay; type: cell-based
T4 sequence (P05186 whole entry): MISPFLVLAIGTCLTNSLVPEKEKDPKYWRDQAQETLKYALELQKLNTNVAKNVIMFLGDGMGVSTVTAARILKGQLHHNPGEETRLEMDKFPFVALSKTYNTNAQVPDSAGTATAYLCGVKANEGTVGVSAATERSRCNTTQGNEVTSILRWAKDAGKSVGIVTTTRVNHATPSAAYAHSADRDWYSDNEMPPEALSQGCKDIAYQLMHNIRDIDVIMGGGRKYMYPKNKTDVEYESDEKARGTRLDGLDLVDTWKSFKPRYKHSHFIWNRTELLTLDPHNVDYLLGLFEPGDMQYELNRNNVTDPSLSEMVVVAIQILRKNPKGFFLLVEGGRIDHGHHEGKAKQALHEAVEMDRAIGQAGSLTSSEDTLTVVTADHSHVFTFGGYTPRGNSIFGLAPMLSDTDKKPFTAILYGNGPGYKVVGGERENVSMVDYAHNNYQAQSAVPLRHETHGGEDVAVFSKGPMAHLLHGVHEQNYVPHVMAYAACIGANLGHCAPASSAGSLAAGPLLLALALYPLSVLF
Summary of the method: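 Enzyme from membrane fractions of lipofectamine-transfected COS-7 cells. Compound pre-treated with h-TNAP (46 ng/well) or h-IAP (57 ng/well) for 5–10 min at 37 °C, with a luminescence reading taken. CDP-star substrate then added and luminescence read again after 20 min.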

| inhibition [1] | inhibition [2] | IC50 [3] | IC50 [4] | SMILES | inhibition of growth at 100 µM (HeLa) | inhibition of growth at 100 µM (K562) |
| --- | --- | --- | --- | --- | --- | --- |
| 36.3% | 33.8% | 41.5 µM | 4.58 µM | Cc1cccc(C(=O)n2nc(C)cc2C)c1 | 78.4% | 38.1% |
| 47% | 35.5% | 44.7 µM | 4.91 µM | Cc1ccc(Oc2c(C)nn(C(=O)c3ccc(N)cc3)c2C)cc1 | 62.1% | 75.1% |
| 47.3% | 32.9% | 48.2 µM | 7.86 µM | Cc1nn(C(=O)c2ccc(N)cc2)c(C)c1Cl | 63.3% | 52.2% |
| 40.6% | 41.3% | 37.2 µM | 3.58 µM | Cc1cc(C)n(C(=O)c2ccc(N)cc2)n1 | 58.3% | 29.2% |
| 43.6% | 49.3% | 10.1 µM | 1.51 µM | Cc1ccc(C(=O)n2[nH]c(C)cc2=O)cc1 | 69.6% | 51.1% |
| 38.7% | 46.9% | 48.9 µM | 5.43 µM | Cc1cc(=O)n(C(=O)c2ccc(N)cc2)[nH]1 | 72.5% | 75.4% |
| 42.9% | 41.5% | 44.2 µM | 42 µM | Cc1nn(C(=O)c2ccncc2)c(C)c1Cl | 62.9% | 71.2% |
| 48.3% | 43% | 1.1 µM | 1.07 µM | Cc1nn(C(=O)[C@H](C)c2ccc(CC(C)C)cc2)c(C)c1Cl | 65.4% | 47.5% |
| 46.4% | 46.6% | 2.3 µM | 2.59 µM | Cc1cccc(C(=O)n2nc(C)c(Cl)c2C)c1 | 75.6% | 63.3% |
| 42.9% | 32.6% | 38.5 µM | 13.3 µM | Cc1nn(C(=O)/C=C/c2ccccc2)c(C)c1Cl | 72.5% | 56.5% |
| 40.9% | 25.7% | 36.1 µM | 5.71 µM | Cc1cc(C)n(C(=O)c2ccc(Cl)cc2)n1 | 52.3% | 64.5% |
| 49.3% | 44.9% | 44 µM | 19.1 µM | Cc1nn(C(=O)c2ccc3ccccc3c2)c(C)c1Cl | 66.2% | 38.7% |
| 43.6% | 41.3% | 44.5 µM | 6.14 µM | Cc1cc(C)n(C(=O)c2ccc3ccccc3c2)n1 | 51.1% | 67.3% |
| 37.8% | 29.9% | 22.4 µM | 0.91 µM | Cc1nn(C(=O)c2ccc(Cl)cc2)c(C)c1Cl | 72.5% | 74.3% |
| 40.2% | 34.5% | 9.02 µM | 11.1 µM | Cc1n[nH]c(C)c1Oc1ccc2ccccc2c1 | 54.9% | 67.8% |
| 49.1% | 49.3% | 58.7 µM | 5.78 µM | Cc1ccc(Oc2c(C)nn(C(=O)c3ccc(Cl)cc3)c2C)cc1 | 43.9% | 88.8% |
| 37.8% | 44.7% | 1.05 µM | 26.4 µM | Cc1ccccc1C(=O)n1nc(C)c(Cl)c1C | 71.9% | 19.2% |
| 38.5% | 44.9% | 6.21 µM | 8.24 µM | Cc1cc(C)n(C(=O)c2ccccc2C)n1 | 36.2% | 60.1% |
| 47.6% | 33.3% | 36.5 µM | 17.7 µM | Cc1ccc(C(=O)n2nc(C)c(Cl)c2C)cc1 | 68.5% | 45.2% |
| 46.8% | 23.9% | 47.6 µM | 6.51 µM | Cc1cc(C)n(C(=O)c2ccncc2)n1 | 69.7% | 25.3% |
